Measurements: ChEMBL document CHEMBL4364257, “Discovery of novel Bcr-AblT315I inhibitors with flexible linker. Part 1: Confirmation optimization of phenyl-1H-indazol-3-amine as hinge binding moiety” (Eur J Med Chem, 2019)

Tests used:
Bcr/Abl fusion protein [1] = molecular target: Bcr/Abl fusion protein (Homo sapiens, UniProt P00519); test: Inhibition of wild type BCR/ABL (unknown origin) measured after 60 mins in presence of ATP by ADP-Glo kinase assay; type: protein assay
K562 = test: Antiproliferative activity against human BCR/ABL positive K562 cells assessed as growth inhibition measured after 48 hrs by MTT assay; type: functional, cell-based; conditions: K562, 48 h
In short: (§1)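 K562 and K562R (T315I) cells grown in RPMI 1640 + 10% FBS; 2500 cells/well seeded, 12 h at 37 °C, 5% CO2, then compounds at indicated final concentrations for 48 h. MTT 0.5 mg/mL final, 4 h at 37 °C; supernatant removed, DMSO added, absorbance at 490 nm. IC50 calculated from inhibition ratios.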

Bcr/Abl fusion protein [2] = molecular target: Bcr/Abl fusion protein (Homo sapiens, UniProt P00519, T315I); test: Inhibition of BCR/ABL T315I mutant (unknown origin) measured after 60 mins in presence of ATP by ADP-Glo kinase assay; type: protein assay
HEK293 = test: Cytotoxicity against human HEK293 cells upto 150 uM measured after 48 hrs by MTT assay; type: cell-based; conditions: hek293, 48 h
In short: (§2)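 Normal human cells (EA.hy926, Hek293) kept in DMEM + 10% FBS; 2500 cells/well, 12 h preincubation at 37 °C, 5% CO2; compound added at indicated final concentrations for 48 h. MTT at 0.5 mg/mL final for 4 h, formazan dissolved in DMSO, absorbance read at 490 nm.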

[3] = molecular target: Tyrosine-protein kinase HCK (Homo sapiens, UniProt P08631); test: Inhibition of human recombinant N-terminal GST tagged HCK (230 to 497 residues) expressed in baculovirus infected Sf9 cells using poly (Glu,Tyr) 4:1 as substrate measured after 60 mins in presence of ATP by ADP-Glo kinase assay
Tyrosine-protein kinase HCK, sequence (P08631 whole entry, the tested form may be a part): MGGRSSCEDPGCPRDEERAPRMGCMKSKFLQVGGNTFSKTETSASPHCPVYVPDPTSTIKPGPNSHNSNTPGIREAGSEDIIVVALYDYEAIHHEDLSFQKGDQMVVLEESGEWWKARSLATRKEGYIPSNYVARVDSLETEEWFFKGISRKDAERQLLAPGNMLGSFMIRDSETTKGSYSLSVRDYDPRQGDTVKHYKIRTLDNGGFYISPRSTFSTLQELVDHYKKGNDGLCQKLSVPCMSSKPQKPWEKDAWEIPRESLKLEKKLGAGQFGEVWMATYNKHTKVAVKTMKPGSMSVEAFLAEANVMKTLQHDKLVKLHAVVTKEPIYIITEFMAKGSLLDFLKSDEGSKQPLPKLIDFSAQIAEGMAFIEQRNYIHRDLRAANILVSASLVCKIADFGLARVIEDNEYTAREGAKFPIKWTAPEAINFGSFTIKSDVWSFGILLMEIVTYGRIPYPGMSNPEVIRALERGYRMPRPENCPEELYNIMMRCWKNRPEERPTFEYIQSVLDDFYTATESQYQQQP
In short: (§3)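 ADP-Glo luminescence format: kinase with substrate/ATP mix and inhibitor in 40 mM Tris pH 7.4, 10 mM MgCl2, 0.1 mg/mL BSA, 1 mM DTT, 60 min at 30 °C. ADP-Glo reagent 40 min at room temperature to stop and deplete ATP, then detection reagent 30 min; luminescence read.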

[4] = molecular target: Proto-oncogene tyrosine-protein kinase Src (Homo sapiens, UniProt P12931); test: Inhibition of human recombinant full length N-terminal GST tagged SRC expressed in Escherichia coli using KVEKIGEGTYGVVYK-amide as substrate measured after 60 mins in presence of ATP by ADP-Glo kinase assay; in short: as §3
Proto-oncogene tyrosine-protein kinase Src, sequence (P12931 2-536 limits assumed): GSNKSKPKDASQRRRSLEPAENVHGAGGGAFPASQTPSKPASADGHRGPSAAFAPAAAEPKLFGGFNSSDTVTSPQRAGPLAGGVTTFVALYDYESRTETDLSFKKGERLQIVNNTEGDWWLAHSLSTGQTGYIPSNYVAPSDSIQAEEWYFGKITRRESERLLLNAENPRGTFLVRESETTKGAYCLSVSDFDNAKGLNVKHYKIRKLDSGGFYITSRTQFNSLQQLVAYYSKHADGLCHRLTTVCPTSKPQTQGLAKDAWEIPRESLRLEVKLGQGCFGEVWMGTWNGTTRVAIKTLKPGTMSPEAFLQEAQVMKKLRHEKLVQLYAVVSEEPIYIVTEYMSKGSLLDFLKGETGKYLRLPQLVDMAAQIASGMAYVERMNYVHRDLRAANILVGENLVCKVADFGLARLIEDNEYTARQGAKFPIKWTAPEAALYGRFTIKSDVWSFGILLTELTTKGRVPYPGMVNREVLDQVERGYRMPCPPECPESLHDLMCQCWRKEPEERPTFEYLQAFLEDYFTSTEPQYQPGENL

[5] = molecular target: Mitogen-activated protein kinase 14 (Homo sapiens, UniProt Q16539); test: Inhibition of human recombinant full length N-terminal GST tagged p38alpha expressed in baculovirus infected Sf9 cells using p38 peptide as substrate measured after 60 mins in presence of ATP by ADP-Glo kinase assay; in short: as §3
Mitogen-activated protein kinase 14, sequence (Q16539 whole entry, the tested form may be a part): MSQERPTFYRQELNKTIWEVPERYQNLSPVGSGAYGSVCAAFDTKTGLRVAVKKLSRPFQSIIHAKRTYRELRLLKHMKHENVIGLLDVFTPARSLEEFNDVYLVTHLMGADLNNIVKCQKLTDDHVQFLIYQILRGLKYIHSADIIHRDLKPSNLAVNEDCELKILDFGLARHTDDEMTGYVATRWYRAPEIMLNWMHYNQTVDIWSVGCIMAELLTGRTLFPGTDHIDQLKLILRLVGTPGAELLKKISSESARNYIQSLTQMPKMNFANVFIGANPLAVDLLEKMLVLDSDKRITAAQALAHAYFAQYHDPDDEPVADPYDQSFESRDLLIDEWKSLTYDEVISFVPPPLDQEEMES

[6] = molecular target: Bcr/Abl fusion protein (Homo sapiens) (UniProt P00519+P11274); test: Inhibition of BCR/ABL phosphorylation in human K562 cells measured after 4 hrs by Western blot analysis; type: cell-based
In short: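 K562 cells exposed to DMSO vehicle or drug for 4 h, lysed in SDS sample buffer, BCA-normalized; equal protein run on SDS-PAGE, transferred to PVDF, blocked in 5% milk/TBS-0.1% Tween-20. Probed overnight at 4 °C for Bcr-Abl, p-Bcr-Abl, actin; HRP secondaries 2 h at room temperature; ECL detection.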

K-562R = test: Antiproliferative activity against human K562R cells expressing BCR/ABL T315I mutant assessed as growth inhibition measured after 48 hrs by MTT assay; type: functional, cell-based; in short: as §1
EA.hy 926 = test: Cytotoxicity against human EAhy926 cells upto 150 uM measured after 48 hrs by MTT assay; type: cell-based; conditions: ea.hy 926, 48 h; in short: as §2

| IC50 (Bcr/Abl fusion protein [1]) [µM] | IC50 (K562) [µM] | IC50 (Bcr/Abl fusion protein [2]) [µM] | SMILES | further results |
| --- | --- | --- | --- | --- |
| 1.35 | 9.49 | 38.5 | Nc1n[nH]c2cccc(-c3ccc(C(=O)NCCNC(=O)c4ccc(F)cc4)cc3)c12 |  |
| 2.34 | 39.1 | 8.6 | Nc1n[nH]c2cc(-c3ccc(C(=O)N4CCN(C(=O)c5ccc(F)cc5)CC4)cc3)ccc12 |  |
| 2.54 | 61.2 | 6.23 | CN(C)c1ccc(C(=O)N2CCN(C(=O)c3ccc(-c4ccc5c(N)n[nH]c5c4)cc3)CC2)cc1 |  |
| 0.043 | 1.65 | 0.17 | Nc1n[nH]c2cc(-c3ccc(C(=O)NCCNC(=O)c4ccc(Cl)c(C(F)(F)F)c4)cc3)ccc12 | Activity (HEK293): Non-Toxic; IC50 [3]: > 100 µM; IC50 [4]: 15.1 µM; IC50 [5]: 34.5 µM; inhibition [6]: Dose-dependent effect; IC50 (K-562R): 5.42 µM; Activity (EA.hy 926): Non-Toxic |
| 3.45 | 7.52 | 0.29 | CN(C)c1ccc(C(=O)NCCNC(=O)c2ccc(-c3ccc4c(N)n[nH]c4c3)cc2)cc1 |  |
| 5.85 | > 150 | 179 | Cc1ccc(C(=O)N2CCN(C(=O)c3ccc(-c4cccc5[nH]nc(N)c45)cc3)CC2)cc1 |  |
| 7.12 | 9.25 | 1.5 | Nc1n[nH]c2cccc(-c3ccc(C(=O)N4CCN(C(=O)c5ccc(Br)cc5)CC4)cc3)c12 |  |
| 2.16 | 14 | 2.68 | Nc1n[nH]c2cc(-c3ccc(C(=O)NCCNC(=O)c4ccc(Br)cc4)cc3)ccc12 |  |
| 32.2 | 59.3 | 3.72 | Cc1ccc(C(=O)N2CCN(C(=O)c3ccc(-c4ccc5c(N)n[nH]c5c4)cc3)CC2)cc1 |  |
|  | 4.26 |  | Cc1ccc(NC(=O)c2ccc(CN3CCN(C)CC3)cc2)cc1Nc1nccc(-c2cccnc2)n1 [IMATINIB] | IC50 (K-562R): 90 µM |
| 0.38 | 1.45 | 4.3 | Cc1ccc(C(=O)NCCNC(=O)c2ccc(-c3ccc4c(N)n[nH]c4c3)cc2)cc1 |  |
| 2.45 | 13.4 | 61.2 | Nc1n[nH]c2cc(-c3ccc(C(=O)NCCNC(=O)c4ccc(F)cc4)cc3)ccc12 |  |
| 17.6 | 102 | 20.9 | Nc1n[nH]c2cccc(-c3ccc(C(=O)N4CCN(C(=O)c5ccc(F)cc5)CC4)cc3)c12 |  |
| 1.99 | 4.84 | 5.33 | Nc1n[nH]c2cc(-c3ccc(C(=O)N4CCN(C(=O)c5ccc(Cl)c(C(F)(F)F)c5)CC4)cc3)ccc12 |  |
| 6.28 | 11.3 | 31.9 | Nc1n[nH]c2cc(-c3ccc(C(=O)N4CCN(C(=O)c5ccc(Br)cc5)CC4)cc3)ccc12 |  |
| 10.7 | 4.9 | 2.08 | Nc1n[nH]c2cccc(-c3ccc(C(=O)N4CCN(C(=O)c5ccc(Cl)c(C(F)(F)F)c5)CC4)cc3)c12 |  |
| 4.28 | > 150 | 86.1 | CN(C)c1ccc(C(=O)N2CCN(C(=O)c3ccc(-c4cccc5[nH]nc(N)c45)cc3)CC2)cc1 |  |
| 0.11 | 17.1 | 20 | Nc1n[nH]c2cccc(-c3ccc(C(=O)NCCNC(=O)c4ccc(Cl)c(C(F)(F)F)c4)cc3)c12 |  |
|  | 5.93 |  | Cc1ccc(C(=O)NCCNC(=O)c2ccc(-c3cccc4[nH]nc(N)c34)cc2)cc1 |  |
| 31.6 | > 150 | 94.8 | Nc1n[nH]c2cccc(-c3ccc(C(=O)NCCNC(=O)c4ccc(Br)cc4)cc3)c12 |  |
| 5.75 | > 150 | 76.8 | CN(C)c1ccc(C(=O)NCCNC(=O)c2ccc(-c3cccc4[nH]nc(N)c34)cc2)cc1 |  |
